According to article PMC2903386 (The Journal of Biological Chemistry, 2010):
Non-standard residues stand in square brackets, D forms with d. Residues, ends and D or L forms follow the SMILES beside them. *: point of attachment. X1 = CC[N+]1=C(C=CC=CC=C2N(CCCCCC(=O)NCCN3C(=O)CC(*)C3=O)c3ccc(S(=O)(=O)O)cc3C2(C)C)C(C)(C)c2cc(S(=O)(=O)[O-])ccc21; Propanoyl(3-maleimido) = O=C1C=CC(=O)N1CCC(=O)*; Ahx = NCCCCCC(=O)O

How the values were obtained:
[1] = Tumor standardized uptake value; type: in vivo; conditions: mouse, iv
PyMT mammary tumors = test: Fluorescence imaging contrast in PyMT tumor-bearing mice; type: in vivo, mouse; conditions: PyMT mice; for fluorescence contrast in tumors relative to adjacent normal tissue (in words): Cy5-labeled ACPP i.v., 6 h, data not shown
In short: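 PyMT transgenic mice bearing spontaneous mammary tumors were anesthetized with ketamine 80 mg/kg plus midazolam 5 mg/kg (1:1) and weighed. They were injected via the tail vein with Cy5 peptide: free peptide 100 μl of 100 μM (10 nmol) or albumin-reactive peptide 100 μl of 30 μM (3 nmol). Maestro imaging (ex 640 ± 24 nm, em >700 nm) was done at 6 h or 48 h, comparing tumor with adjacent normal tissue.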

[2] = Effect of inhibitors on cleavage of RLQLKL ACPP by PyMT tumor cystic fluid; type: biochemical, mouse; conditions: for inhibition of cystic fluid cleavage of RLQLKL ACPP (in words): 5 μM Cy5-labeled RLQLKL ACPP, 2% cystic fluid, 2 h, 5 mM Ca-DTPA, 50 μM TPEN, 18 μM SB3CT, 50 nM GM6001, 0.26 μM prinomastat, 150 nM aprotinin, 100 μM leupeptin, 60 μM α1-antitrypsin, gel
In short: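 Cystic fluid was aspirated by syringe from surgically exposed fluid-filled mammary tumor nodules of PyMT mice. The 5 μm Cy5 peptide was incubated at 37 °C for 2 h in PBS with 1 μm ZnCl2. Inhibitors were used at manufacturer-recommended concentrations, including 10 μm E-64, 1 μm pepstatin A, protease inhibitor mixture III (1:1000) and mixture III plus DTPA. Cleavage was read by Tricine gel electrophoresis and Cy5 fluorescence imaging.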

Tumor uptake = type: in vivo; conditions: nude, mouse, tumor (MDA-MB-435 M4A4 xenograft), iv, 10 nmol
In short: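 After imaging, mice were euthanized with isoflurane. 30 mg of each tissue was homogenized in 100 μl Tris pH 7.6 with 1% SDS, heated to 85 °C for 10 min, microwaved 10 s and spun at 20,500 × g for 15 min, then imaged. Tissue-specific spiked standards calibrated fluorescence. SUV = tissue peptide molality ÷ injected dose (mol/kg body weight). Values are means ± S.D.; two-tailed t tests.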

[3] = Effect of inhibitors on cleavage of RLQLKL ACPP by tumor extract; type: biochemical, mouse; conditions: 5 μM Cy5-labeled RLQLKL ACPP, tumor extract 2.0 to 0.25%; 60 μM α1-antitrypsin; gel
In short: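 Fresh tumor tissue was gently homogenized in PBS on ice and spun at 14,000 × g for 1 min; the supernatant served as the extract. The 5 μm Cy5 peptide was digested at 37 °C in PBS containing 1 μm ZnCl2, with or without 60 μm α1-antitrypsin. Aliquots were taken from 20 min to 18 h, with the 2-h point reported. Cleavage was quantified by Tricine gel and fluorescence imaging.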

trypsin = trypsin (Bos taurus, UniProt P00760); test: Cleavage by purified trypsin; type: in vitro ADME, bovine; conditions: Cy5-labeled ACPP, gel (supplemental Fig. 4)
Sequence of trypsin (P00760 24-246): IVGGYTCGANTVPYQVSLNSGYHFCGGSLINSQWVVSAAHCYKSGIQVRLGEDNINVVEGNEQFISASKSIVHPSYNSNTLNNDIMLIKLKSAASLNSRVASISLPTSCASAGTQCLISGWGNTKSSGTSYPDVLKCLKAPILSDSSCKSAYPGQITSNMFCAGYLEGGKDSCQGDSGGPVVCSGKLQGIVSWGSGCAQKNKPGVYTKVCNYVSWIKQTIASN
In short: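 Commercial active-form purified enzyme at 50 nm was incubated with 5 μm Cy5-labeled peptide in the manufacturer's recommended buffer. Samples were mixed with Tricine sample buffer, boiled 1 min, and resolved on 10–20% Tricine acrylamide gels. Gels were imaged quantitatively at excitation 628 ± 20 nm and emission >700 nm, and the percentage of cleaved versus uncleaved peptide was quantified.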

## CC[N+]1=C(C=CC=CC=C2N(CCCCCC(=O)NCCN3C(=O)CC(SC[C@@H](NC(=O)[C@@H](CCCNC(=N)N)NC(=O)[C@@H](CCCNC(=N)N)NC(=O)[C@@H](CCCNC(=N)N)NC(=O)[C@@H](CCCNC(=N)N)NC(=O)[C@@H](CCCNC(=N)N)NC(=O)[C@@H](CCCNC(=N)N)NC(=O)[C@@H](CCCNC(=N)N)NC(=O)[C@@H](CCCNC(=N)N)NC(=O)[C@@H](CCCNC(=N)N)NC(=O)[C@H](CC(C)C)NC(=O)[C@H](CCCCNC(C)=O)NC(=O)[C@H](CC(C)C)NC(=O)[C@H](CCC(N)=O)NC(=O)[C@H](CC(C)C)NC(=O)[C@H](CCCNC(=N)N)NC(=O)CCCCCNC(=O)[C@@H](CCC(=O)O)NC(=O)[C@@H](CCC(=O)O)NC(=O)[C@@H](CCC(=O)O)NC(=O)[C@@H](CCC(=O)O)NC(=O)[C@@H](CCC(=O)O)NC(=O)[C@@H](CCC(=O)O)NC(=O)[C@@H](CCC(=O)O)NC(=O)[C@@H](CCC(=O)O)NC(=O)[C@@H](CCC(=O)O)NC(=O)CCN4C(=O)C=CC4=O)C(N)=O)C3=O)c3ccc(S(=O)(=O)O)cc3C2(C)C)C(C)(C)c2cc(S(=O)(=O)[O-])ccc21 (some centres unmarked) [Mal-RLQLK(Ac)L ACPP] ({Propanoyl(3-maleimido)}-[dE][dE][dE][dE][dE][dE][dE][dE][dE][Ahx]RLQLK(Ac)L[dR][dR][dR][dR][dR][dR][dR][dR][dR][dC](X1)-NH2)
[1]; PyMT, 3 nmol
  SUV at 48 h: 2.3 ± 0.6 SUV
PyMT mammary tumors; fluorescence imaging 48 h postinjection of 3 nmol
  Tumor to non-tumor contrast, albumin-reactive peptide: 5.1 fold

## O=S(=O)(CC1CS1)c1ccc(Oc2ccccc2)cc1 (centres unmarked) [SB3CT]
[2]
  inhibition of cystic fluid cleavage of RLQLKL ACPP (in words): unaffected

## CC[N+]1=C(C=CC=CC=C2N(CCCCCC(=O)NCCN3C(=O)CC(SC[C@@H](NC(=O)[C@@H](CCCNC(=N)N)NC(=O)[C@@H](CCCNC(=N)N)NC(=O)[C@@H](CCCNC(=N)N)NC(=O)[C@@H](CCCNC(=N)N)NC(=O)[C@@H](CCCNC(=N)N)NC(=O)[C@@H](CCCNC(=N)N)NC(=O)[C@@H](CCCNC(=N)N)NC(=O)[C@@H](CCCNC(=N)N)NC(=O)[C@@H](CCCNC(=N)N)NC(=O)[C@@H](CC(C)C)NC(=O)[C@@H](CCCCN)NC(=O)[C@@H](CC(C)C)NC(=O)[C@@H](CCC(N)=O)NC(=O)[C@@H](CC(C)C)NC(=O)[C@@H](CCCNC(=N)N)NC(=O)CCCCCNC(=O)[C@@H](CCC(=O)O)NC(=O)[C@@H](CCC(=O)O)NC(=O)[C@@H](CCC(=O)O)NC(=O)[C@@H](CCC(=O)O)NC(=O)[C@@H](CCC(=O)O)NC(=O)[C@@H](CCC(=O)O)NC(=O)[C@@H](CCC(=O)O)NC(=O)[C@@H](CCC(=O)O)NC(=O)[C@H](N)CCC(=O)O)C(N)=O)C3=O)c3ccc(S(=O)(=O)O)cc3C2(C)C)C(C)(C)c2cc(S(=O)(=O)[O-])ccc21 (some centres unmarked) [rlqlkl]
Tumor uptake
  SUV at 6 h: 0.34 ± 0.16 SUV

## O=C(O)CN(CCN(CC(=O)O)CC(=O)O)CCN(CC(=O)O)CC(=O)O [DTPA, diethylene triamine pentacetic acid]
[2]
  inhibition of cystic fluid cleavage of RLQLKL ACPP (in words): unaffected

## c1ccc(CN(CCN(Cc2ccccn2)Cc2ccccn2)Cc2ccccn2)nc1 [TPEN, N,N,N′,N-tetrakis (2-pyridylmethyl) ethylenediamine]
[2]
  inhibition of cystic fluid cleavage of RLQLKL ACPP (in words): unaffected

## α1-antitrypsin: natural inhibitor of elastase [reference compound]
[2]
  inhibition of cystic fluid cleavage of RLQLKL ACPP (in words): inhibited
[3]
  inhibition of tumor extract cleavage of RLQLKL ACPP (in words): significantly inhibited

## CC1(C)SCCN(S(=O)(=O)c2ccc(Oc3ccncc3)cc2)[C@H]1C(=O)NO [prinomastat]
[2]
  inhibition of cystic fluid cleavage of RLQLKL ACPP (in words): unaffected

## RTRYED [RTRYED ACPP]
trypsin
  cleavage by trypsin (in words): efficiently cleaved
PyMT mammary tumors
  fluorescence contrast in tumors relative to adjacent normal tissue (in words): little fluorescence contrast

## GMMYRS [GMMYRS ACPP]
trypsin
  cleavage by trypsin (in words): efficiently cleaved
PyMT mammary tumors
  fluorescence contrast in tumors relative to adjacent normal tissue (in words): little fluorescence contrast

## CC[N+]1=C(C=CC=CC=C2N(CCCCCC(=O)NCCN3C(=O)CC(SC[C@@H](NC(=O)[C@@H](CCCNC(=N)N)NC(=O)[C@@H](CCCNC(=N)N)NC(=O)[C@@H](CCCNC(=N)N)NC(=O)[C@@H](CCCNC(=N)N)NC(=O)[C@@H](CCCNC(=N)N)NC(=O)[C@@H](CCCNC(=N)N)NC(=O)[C@@H](CCCNC(=N)N)NC(=O)[C@@H](CCCNC(=N)N)NC(=O)[C@@H](CCCNC(=N)N)NC(=O)[C@@H](CC(C)C)NC(=O)[C@@H](CCCCN)NC(=O)[C@@H](CC(C)C)NC(=O)[C@@H](CCC(N)=O)NC(=O)[C@@H](CC(C)C)NC(=O)[C@@H](CCCNC(=N)N)NC(=O)CCCCCNC(=O)[C@@H](CCC(=O)O)NC(=O)[C@@H](CCC(=O)O)NC(=O)[C@@H](CCC(=O)O)NC(=O)[C@@H](CCC(=O)O)NC(=O)[C@@H](CCC(=O)O)NC(=O)[C@@H](CCC(=O)O)NC(=O)[C@@H](CCC(=O)O)NC(=O)[C@@H](CCC(=O)O)NC(=O)[C@H](N)CCC(=O)O)C(N)=O)C3=O)c3ccc(S(=O)(=O)O)cc3C2(C)C)C(C)(C)c2cc(S(=O)(=O)[O-])ccc21 (some centres unmarked) [rlqlkl ACPP]
[1]; PyMT, 10 nmol
  SUV at 6 h: 0.13 ± 0.03 SUV

## aprotinin
[2]
  inhibition of cystic fluid cleavage of RLQLKL ACPP (in words): partially inhibited

## CNC(=O)[C@H](Cc1c[nH]c2ccccc12)NC(=O)[C@@H](CC(=O)NO)CC(C)C [GM6001]
[2]
  inhibition of cystic fluid cleavage of RLQLKL ACPP (in words): unaffected
[2]; GM6001 at 1 μM, data not shown
  inhibition of cystic fluid cleavage of RLQLKL ACPP at 1 μM (in words): no inhibition

## CC[N+]1=C(C=CC=CC=C2N(CCCCCC(=O)NCCN3C(=O)CC(SC[C@@H](NC(=O)[C@@H](CCCNC(=N)N)NC(=O)[C@@H](CCCNC(=N)N)NC(=O)[C@@H](CCCNC(=N)N)NC(=O)[C@@H](CCCNC(=N)N)NC(=O)[C@@H](CCCNC(=N)N)NC(=O)[C@@H](CCCNC(=N)N)NC(=O)[C@@H](CCCNC(=N)N)NC(=O)[C@@H](CCCNC(=N)N)NC(=O)[C@@H](CCCNC(=N)N)NC(=O)CNC(=O)[C@@H](C)NC(=O)[C@@H](CC(C)C)NC(=O)CNC(=O)[C@@H](CC(C)C)NC(=O)[C@H]4CCCN4C(=O)CCCCCNC(=O)[C@@H](CCC(=O)O)NC(=O)[C@@H](CCC(=O)O)NC(=O)[C@@H](CCC(=O)O)NC(=O)[C@@H](CCC(=O)O)NC(=O)[C@@H](CCC(=O)O)NC(=O)[C@@H](CCC(=O)O)NC(=O)[C@@H](CCC(=O)O)NC(=O)[C@@H](CCC(=O)O)NC(=O)[C@H](N)CCC(=O)O)C(N)=O)C3=O)c3ccc(S(=O)(=O)O)cc3C2(C)C)C(C)(C)c2cc(S(=O)(=O)[O-])ccc21 (stereo partly drawn) [PLGLAG ACPP D-amino acid control, reference compound] (H-[dE][dE][dE][dE][dE][dE][dE][dE][dE][Ahx][dP][dL]G[dL][dA]G[dR][dR][dR][dR][dR][dR][dR][dR][dR][dC](X1)-NH2)
[1]
  SUV: 0.14 ± 0.06 SUV

## CC[N+]1=C(C=CC=CC=C2N(CCCCCC(=O)NCCN3C(=O)CC(SC[C@@H](NC(=O)[C@@H](CCCNC(=N)N)NC(=O)[C@@H](CCCNC(=N)N)NC(=O)[C@@H](CCCNC(=N)N)NC(=O)[C@@H](CCCNC(=N)N)NC(=O)[C@@H](CCCNC(=N)N)NC(=O)[C@@H](CCCNC(=N)N)NC(=O)[C@@H](CCCNC(=N)N)NC(=O)[C@@H](CCCNC(=N)N)NC(=O)[C@@H](CCCNC(=N)N)NC(=O)CNC(=O)[C@H](C)NC(=O)[C@H](CC(C)C)NC(=O)CNC(=O)[C@H](CC(C)C)NC(=O)[C@@H]4CCCN4C(=O)CCCCCNC(=O)[C@@H](CCC(=O)O)NC(=O)[C@@H](CCC(=O)O)NC(=O)[C@@H](CCC(=O)O)NC(=O)[C@@H](CCC(=O)O)NC(=O)[C@@H](CCC(=O)O)NC(=O)[C@@H](CCC(=O)O)NC(=O)[C@@H](CCC(=O)O)NC(=O)[C@@H](CCC(=O)O)NC(=O)[C@H](N)CCC(=O)O)C(N)=O)C3=O)c3ccc(S(=O)(=O)O)cc3C2(C)C)C(C)(C)c2cc(S(=O)(=O)[O-])ccc21 (some centres unmarked) [PLGLAG ACPP, reference compound] (H-[dE][dE][dE][dE][dE][dE][dE][dE][dE][Ahx]PLGLAG[dR][dR][dR][dR][dR][dR][dR][dR][dR][dC](X1)-NH2)
[1]
  SUV: 0.51 ± 0.05 SUV

## CC(=O)N[C@@H](CC(C)C)C(=O)N[C@@H](CC(C)C)C(=O)N[C@H](C=O)CCCNC(=N)N [leupeptin]
[2]
  inhibition of cystic fluid cleavage of RLQLKL ACPP (in words): partially inhibited
